Experimental data published in ChEMBL document CHEMBL4689842, “EUbOPEN Chemogenomics Library wave 1” (2021).
“And” between values parts separate entries of the source, which are not always exact repeats. Equal entries are not always repeated.

Test system: Fibroblast
Assay: Multiplex assay against human fibroblast
Format: toxicity, cell-based
Method in brief: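 Live cells were stained at seeding with Hoechst33342, BioTracker Green Microtubule Cytoskeleton Dye, MitoTracker Red and Annexin V Alexa Fluor 680. Following compound addition, they were imaged on a CQ1 microscope at 37°C and 5% CO2 and gated by CellPathfinder machine learning into Hoechst high-intensity objects or normal cells, with normal cells split into healthy, pyknosed or fragmented nuclei and pyknosed cells into mitotic or apoptotic. Tubulin, mitochondrial-mass and membrane-permeability phenotypes are per cents of healthy-nucleus cells.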

[1] = 12 h, 1 µM, compound concentration 1 uM, replicate 1
[2] = 12 h, 1 µM, compound concentration 1 uM, replicate 2
[3] = 12 h, 10 µM, compound concentration 10 uM, replicate 1
[4] = 12 h, 10 µM, compound concentration 10 uM, replicate 2
[5] = 24 h, 1 µM, compound concentration 1 uM, replicate 1
[6] = 24 h, 1 µM, compound concentration 1 uM, replicate 2
[7] = 24 h, 10 µM, compound concentration 10 uM, replicate 1
[8] = 24 h, 10 µM, compound concentration 10 uM, replicate 2

Q: What does the source list for `CC(=O)O[C@H]1C(=O)[C@@]2(C)[C@H]([C@H](OC(=O)c3ccccc3)[C@]3(O)C[C@H](OC(=O)[C@H](O)[C@@H](NC(=O)c4ccccc4)c4ccccc4)C(C)=C1C3(C)C)[C@]1(OC(C)=O)CO[C@@H]1C[C@@H]2O` [PACLITAXEL]?
A: Population Apoptotic (%) [1]: 55% and 76%; Population Fragmented Nuclei (%) [1]: 25% and 15%; Population Healthy Nuclei (%) [1]: 66% and 75%; Population Hoechst High Intensity Objects (%) [1]: 11% and 8%; Population Membrane Permeable-Phenotype (%) [1]: 5%; Population Mitochondria Different-Phenotype (%) [1]: 3% and 2%; Population Mitotic Cells (%) [1]: 45% and 23%; Population Normal (%) [1]: 88% and 91%; Population Pyknosed Nuclei (%) [1]: 8% and 9%; Population Tubulin-Different-Phenotype (%) [1]: 0%; Total Cell Count [1]: 281 and 246; Population Fragmented Nuclei (%) [2]: 46% and 34%; Population Healthy Nuclei (%) [2]: 35% and 59%; Population Hoechst High Intensity Objects (%) [2]: 32% and 39%; Population Mitochondria Different-Phenotype (%) [2]: 10% and 15%; Population Mitotic Cells (%) [2]: 40% and 100%; Population Normal (%) [2]: 67% and 60%; Population Pyknosed Nuclei (%) [2]: 18% and 6%; Population Tubulin-Different-Phenotype (%) [2]: 10% and 26%; Total Cell Count [2]: 80 and 73; Population Apoptotic (%) [3]: 81% [middle of 4 runs]; Population Fragmented Nuclei (%) [3]: 23% and 24%; Population Healthy Nuclei (%) [3]: 61% [middle of 4 runs]; Population Hoechst High Intensity Objects (%) [3]: 12% [middle of 4 runs]; Population Membrane Permeable-Phenotype (%) [3]: 5% and 3%; Population Mitochondria Different-Phenotype (%) [3]: 5% and 4% and 2%; Population Mitotic Cells (%) [3]: 26% [middle of 4 runs]; Population Normal (%) [3]: 88% and 90% and 79% and 87%; Population Pyknosed Nuclei (%) [3]: 14% and 21% and 11%; Total Cell Count [3]: 304 [middle of 4 runs]; Population Fragmented Nuclei (%) [4]: 58% [middle of 4 runs]; Population Healthy Nuclei (%) [4]: 42% [middle of 4 runs]; Population Hoechst High Intensity Objects (%) [4]: 37% [middle of 4 runs]; Population Normal (%) [4]: 68% and 62% and 51% and 72%; Population Pyknosed Nuclei (%) [4]: 7% and 6% and 8%; Population Tubulin-Different-Phenotype (%) [4]: 9% [middle of 4 runs]; Total Cell Count [4]: 93 and 80 and 115; Population Apoptotic (%) [5]: 48% and 38%; Population Fragmented Nuclei (%) [5]: 18% and 13%; Population Healthy Nuclei (%) [5]: 70% and 74%; Population Hoechst High Intensity Objects (%) [5]: 14% and 13%; Population Membrane Permeable-Phenotype (%) [5]: 5% and 4%; Population Mitotic Cells (%) [5]: 52% and 61%; Population Normal (%) [5]: 85% and 86%; Population Pyknosed Nuclei (%) [5]: 11%; Total Cell Count [5]: 264 and 252; Population Fragmented Nuclei (%) [6]: 54% and 48%; Population Healthy Nuclei (%) [6]: 28% and 48%; Population Hoechst High Intensity Objects (%) [6]: 33% and 29%; Population Membrane Permeable-Phenotype (%) [6]: 13% and 11%; Population Mitochondria Different-Phenotype (%) [6]: 0% and 7%; Population Mitotic Cells (%) [6]: 44% and 100%; Population Normal (%) [6]: 66% and 70%; Total Cell Count [6]: 80 and 77; Population Apoptotic (%) [7]: 71% [middle of 4 runs]; Population Fragmented Nuclei (%) [7]: 26% [middle of 4 runs]; Population Healthy Nuclei (%) [7]: 64% [middle of 4 runs]; Population Hoechst High Intensity Objects (%) [7]: 15% [middle of 4 runs]; Population Mitochondria Different-Phenotype (%) [7]: 2% and 0%; Population Normal (%) [7]: 85% and 87% and 84% and 75%; Population Pyknosed Nuclei (%) [7]: 16% and 15%; Total Cell Count [7]: 291 and 285 and 333; Population Apoptotic (%) [8]: 44% [middle of 4 runs]; Population Fragmented Nuclei (%) [8]: 62% [middle of 4 runs]; Population Healthy Nuclei (%) [8]: 40% and 28% and 26%; Population Hoechst High Intensity Objects (%) [8]: 35% [middle of 4 runs]; Population Membrane Permeable-Phenotype (%) [8]: 17% [middle of 4 runs]; Population Normal (%) [8]: 68% and 64% and 53% and 72%; Population Pyknosed Nuclei (%) [8]: 11% [middle of 4 runs]; Total Cell Count [8]: 93 [middle of 4 runs]

Q: Which results are given for `CNC(=O)c1cc(Oc2ccc(NC(=O)Nc3cc(C(C)(C)C)nn3-c3ccc4ncccc4c3)c(F)c2)ccn1` [REBASTINIB]?
A: Population Apoptotic (%) [1]: 90%; Population Fragmented Nuclei (%) [1]: 24%; Population Healthy Nuclei (%) [1]: 66%; Population Hoechst High Intensity Objects (%) [1]: 10%; Population Membrane Permeable-Phenotype (%) [1]: 4%; Population Mitochondria Different-Phenotype (%) [1]: 2%; Population Mitotic Cells (%) [1]: 10%; Population Normal (%) [1]: 89%; Population Pyknosed Nuclei (%) [1]: 9%; Population Tubulin-Different-Phenotype (%) [1]: 4%; Total Cell Count [1]: 237; Population Apoptotic (%) [2]: 40%; Population Fragmented Nuclei (%) [2]: 56%; Population Healthy Nuclei (%) [2]: 32%; Population Hoechst High Intensity Objects (%) [2]: 38%; Population Membrane Permeable-Phenotype (%) [2]: 26%; Population Mitochondria Different-Phenotype (%) [2]: 6%; Population Mitotic Cells (%) [2]: 60%; Population Normal (%) [2]: 61%; Population Pyknosed Nuclei (%) [2]: 10%; Population Tubulin-Different-Phenotype (%) [2]: 26%; Total Cell Count [2]: 75; Population Apoptotic (%) [3]: 59%; Population Fragmented Nuclei (%) [3]: 20%; Population Healthy Nuclei (%) [3]: 59%; Population Hoechst High Intensity Objects (%) [3]: 8%; Population Membrane Permeable-Phenotype (%) [3]: 10%; Population Mitochondria Different-Phenotype (%) [3]: 16%; Population Mitotic Cells (%) [3]: 40%; Population Normal (%) [3]: 91%; Population Pyknosed Nuclei (%) [3]: 19%; Population Tubulin-Different-Phenotype (%) [3]: 44%; Total Cell Count [3]: 238; Population Apoptotic (%) [4]: 85%; Population Fragmented Nuclei (%) [4]: 54%; Population Healthy Nuclei (%) [4]: 24%; Population Hoechst High Intensity Objects (%) [4]: 45%; Population Membrane Permeable-Phenotype (%) [4]: 0%; Population Mitochondria Different-Phenotype (%) [4]: 37%; Population Mitotic Cells (%) [4]: 14%; Population Normal (%) [4]: 55%; Population Pyknosed Nuclei (%) [4]: 21%; Population Tubulin-Different-Phenotype (%) [4]: 50%; Total Cell Count [4]: 60; Population Apoptotic (%) [5]: 83%; Population Fragmented Nuclei (%) [5]: 24%; Population Healthy Nuclei (%) [5]: 64%; Population Hoechst High Intensity Objects (%) [5]: 12%; Population Membrane Permeable-Phenotype (%) [5]: 2%; Population Mitochondria Different-Phenotype (%) [5]: 2%; Population Mitotic Cells (%) [5]: 16%; Population Normal (%) [5]: 87%; Population Pyknosed Nuclei (%) [5]: 11%; Population Tubulin-Different-Phenotype (%) [5]: 3%; Total Cell Count [5]: 239; Population Apoptotic (%) [6]: 33%; Population Fragmented Nuclei (%) [6]: 56%; Population Healthy Nuclei (%) [6]: 37%; Population Hoechst High Intensity Objects (%) [6]: 30%; Population Membrane Permeable-Phenotype (%) [6]: 5%; Population Mitochondria Different-Phenotype (%) [6]: 10%; Population Mitotic Cells (%) [6]: 66%; Population Normal (%) [6]: 69%; Population Pyknosed Nuclei (%) [6]: 5%; Population Tubulin-Different-Phenotype (%) [6]: 31%; Total Cell Count [6]: 73; Population Apoptotic (%) [7]: 52%; Population Fragmented Nuclei (%) [7]: 24%; Population Healthy Nuclei (%) [7]: 57%; Population Hoechst High Intensity Objects (%) [7]: 14%; Population Membrane Permeable-Phenotype (%) [7]: 4%; Population Mitochondria Different-Phenotype (%) [7]: 28%; Population Mitotic Cells (%) [7]: 47%; Population Normal (%) [7]: 85%; Population Pyknosed Nuclei (%) [7]: 17%; Population Tubulin-Different-Phenotype (%) [7]: 54%; Total Cell Count [7]: 229; Population Apoptotic (%) [8]: 70%; Population Fragmented Nuclei (%) [8]: 52%; Population Healthy Nuclei (%) [8]: 22%; Population Hoechst High Intensity Objects (%) [8]: 33%; Population Membrane Permeable-Phenotype (%) [8]: 33%; Population Mitochondria Different-Phenotype (%) [8]: 44%; Population Mitotic Cells (%) [8]: 30%; Population Normal (%) [8]: 66%; Population Pyknosed Nuclei (%) [8]: 25%; Population Tubulin-Different-Phenotype (%) [8]: 44%; Total Cell Count [8]: 60
